Converted amounts (≈) assume the structure as drawn. “And” between values parts separate entries of the source, which are not always exact repeats. Equal values may be shown once. Marks after values point to notes of the source that are not given here.
What was measured:
P. cynomolgi DHODH = P. cynomolgi DHODH (Plasmodium cynomolgi, UniProt K6UE05); experiment: DHODH inhibition, DCIP spectrophotometric assay; assay type: biochemical
rabbit DHODH = rabbit DHODH (Oryctolagus cuniculus, UniProt G1SWF3); experiment: DHODH inhibition, DCIP spectrophotometric assay; assay type: biochemical
Chain of rabbit DHODH (G1SWF3 1-395): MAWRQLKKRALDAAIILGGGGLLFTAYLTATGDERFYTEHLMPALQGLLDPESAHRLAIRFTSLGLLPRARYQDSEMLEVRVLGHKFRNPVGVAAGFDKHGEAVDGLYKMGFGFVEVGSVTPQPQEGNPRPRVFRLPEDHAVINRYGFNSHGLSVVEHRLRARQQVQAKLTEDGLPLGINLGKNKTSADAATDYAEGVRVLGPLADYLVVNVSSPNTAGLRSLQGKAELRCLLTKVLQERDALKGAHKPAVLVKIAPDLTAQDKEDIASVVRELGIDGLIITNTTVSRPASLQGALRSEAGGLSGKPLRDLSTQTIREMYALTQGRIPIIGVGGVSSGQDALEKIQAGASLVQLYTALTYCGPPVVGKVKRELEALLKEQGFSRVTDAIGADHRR

P. falciparum 3D7 [1] = experiment: In vitro P. falciparum 3D7 growth inhibition; assay type: cell-based; conditions: Plasmodium falciparum, 3D7, read-out: P. falciparum 3D7 growth inhibition EC50
Summary of the method: (§1)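 SYBR-green growth assay on P. falciparum 3D7 and drug-resistant lines, including chloroquine- and pyrimethamine-resistant parasites, cultured in RPMI-1640 with 0.5% Albumax-II. At least triplicate data per concentration. EC50 from the log(inhibitor) vs response variable-slope (four-parameter) fit by nonlinear least squares, reported with 95% confidence intervals of the fit.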

P. falciparum 3D7 [2] = experiment: In vitro killing curves / 48 h growth assay, P. falciparum 3D7 blood stage; assay type: cell-based
[3] = system: 9 strains of P. falciparum; experiment: In vitro blood-stage activity on 9 strains of P. falciparum; assay type: cell-based; conditions: Plasmodium falciparum, read-out: EC50 range over all tested strains
Summary of the method: as §1

[4] = system: P. cynomolgi liver-stage parasites; experiment: P. cynomolgi liver-stage model; assay type: cell-based
[5] = system: P. falciparum early stage gametocytes stage III – IV; strain NF54; experiment: Early stage gametocyte assay; assay type: cell-based
[6] = system: P. falciparum gametocytes stages IV–V; experiment: Gametocyte assay stages IV–V; assay type: cell-based
P. falciparum gametes = experiment: Dual gamete formation assay; assay type: cell-based
[7] = system: P. falciparum stage V oocyst; experiment: Oocyst formation in mosquitoes
[8] = system: P. falciparum Pf3D7_0087/N9; experiment: P. falciparum SCID mouse 4-day dosing efficacy model; assay type: in vivo
P. falciparum Dd2 = assay type: cell-based; conditions: Dd2, 3xEC50
[9] = system: P. falciparum Dd2 and resistant clones; experiment: microbe, parasite or virus in culture; assay type: cell-based; conditions: Plasmodium falciparum, DD2|DSM265, read-out: DSM265 Dd2 EC50, Dd2/wt
P. falciparum parasites = experiment: Drug combination, fixed-ratio isobologram method; assay type: cell-based; conditions: artemisinin derivatives, OZ439, chloroquine, piperaquine, pyronaridine, mefloquine, lumefantrine, atovaquone, proguanil, P218, pyrimethamine
Caco-2 permeability = assay type: in vitro ADME; conditions: human, Caco-2
Caco-2 cell monolayers = experiment: Caco-2 permeability; assay type: in vitro ADME
[10] = Plasma protein binding, mouse; assay type: in vitro ADME
[11] = Plasma protein binding, dog; assay type: in vitro ADME
[12] = Plasma protein binding, rat; assay type: in vitro ADME
CYP2C8 = CYP2C8 (Homo sapiens, UniProt P10632); experiment: Metabolism by individual human CYP enzymes; assay type: in vitro ADME; conditions: CYP2C8 Supersomes
Chain of CYP2C8 (P10632 whole entry): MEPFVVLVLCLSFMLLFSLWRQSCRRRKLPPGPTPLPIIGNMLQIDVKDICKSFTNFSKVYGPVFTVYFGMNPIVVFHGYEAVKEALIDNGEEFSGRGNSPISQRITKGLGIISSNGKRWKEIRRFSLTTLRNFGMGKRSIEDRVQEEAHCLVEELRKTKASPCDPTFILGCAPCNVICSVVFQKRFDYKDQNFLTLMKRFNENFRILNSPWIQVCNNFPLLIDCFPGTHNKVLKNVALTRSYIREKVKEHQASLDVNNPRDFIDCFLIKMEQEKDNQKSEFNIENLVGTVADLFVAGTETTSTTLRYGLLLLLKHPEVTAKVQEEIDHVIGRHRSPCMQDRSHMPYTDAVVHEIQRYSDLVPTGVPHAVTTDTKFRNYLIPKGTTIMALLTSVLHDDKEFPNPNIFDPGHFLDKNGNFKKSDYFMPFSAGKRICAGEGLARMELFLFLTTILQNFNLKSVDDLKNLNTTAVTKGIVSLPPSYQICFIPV

CYP2C19 = CYP2C19 (Homo sapiens, UniProt P33261); experiment: Metabolism by individual human CYP enzymes; assay type: in vitro ADME; conditions: CYP2C19 Supersomes
Chain of CYP2C19 (P33261 whole entry): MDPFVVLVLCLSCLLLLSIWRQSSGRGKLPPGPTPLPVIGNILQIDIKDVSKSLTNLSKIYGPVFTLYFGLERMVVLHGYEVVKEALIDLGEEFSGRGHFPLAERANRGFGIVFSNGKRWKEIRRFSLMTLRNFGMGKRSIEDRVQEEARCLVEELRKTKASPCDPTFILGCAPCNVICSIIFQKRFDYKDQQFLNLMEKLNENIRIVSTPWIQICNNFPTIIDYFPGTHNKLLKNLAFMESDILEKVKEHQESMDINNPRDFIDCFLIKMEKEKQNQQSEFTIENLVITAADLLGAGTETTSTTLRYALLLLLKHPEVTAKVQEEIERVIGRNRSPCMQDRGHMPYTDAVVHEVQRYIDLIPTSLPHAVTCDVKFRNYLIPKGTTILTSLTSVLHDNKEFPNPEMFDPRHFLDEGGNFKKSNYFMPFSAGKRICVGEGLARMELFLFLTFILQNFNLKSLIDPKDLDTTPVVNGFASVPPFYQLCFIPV

[13] = Stability in hepatic microsomes and cryopreserved hepatocytes; assay type: in vitro ADME; conditions: across species
[14] = Intravenous pharmacokinetics in monkeys and dogs; assay type: in vivo; conditions: male (dogs), female (monkeys), macaque (monkeys), beagle (dogs), monkey, dog, plasma
Summary of the method: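 Male beagle dogs and female macaque monkeys received a single intravenous dose. Blood was collected into anticoagulant tubes and plasma was separated by centrifugation. Parent compound and metabolites were quantified by LC/MS. Typically 2–6 animals were used per study, with standard deviation given where n>2.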

Pharmacokinetics in mice = assay type: in vivo; conditions: female, Swiss outbred, mouse, plasma
Summary of the method: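 Single-dose PK in female Swiss outbred mice or male beagle dogs, dosed IV and orally in a range of formulations. Blood was drawn into anticoagulant tubes and plasma separated by centrifugation. Compound was quantified by LC/MS, typically in 2–6 animals per study, with SD given where n>2.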

[15] = Human pharmacokinetic prediction
[16] = molecular target: panel of 106 human receptors and ion channels; experiment: Cerep panel of 106 human receptors and ion channels; assay type: binding
panel of human kinases = experiment: Panel of human kinases; assay type: biochemical; conditions: University of Dundee
CYP enzymes = experiment: CYP induction in human hepatocytes; assay type: in vitro ADME
[17] = system: micronucleated polychromatic erythrocytes; experiment: Oral bone marrow micronucleus test; assay type: in vivo; conditions: male CD1 mice
[18] = molecular target: human ether-a-go-go related gene (hERG) K+ channel (Homo sapiens, UniProt Q12809); experiment: hERG patch clamp assay; assay type: cell-based
Chain of human ether-a-go-go related gene (hERG) K+ channel (Q12809 whole entry): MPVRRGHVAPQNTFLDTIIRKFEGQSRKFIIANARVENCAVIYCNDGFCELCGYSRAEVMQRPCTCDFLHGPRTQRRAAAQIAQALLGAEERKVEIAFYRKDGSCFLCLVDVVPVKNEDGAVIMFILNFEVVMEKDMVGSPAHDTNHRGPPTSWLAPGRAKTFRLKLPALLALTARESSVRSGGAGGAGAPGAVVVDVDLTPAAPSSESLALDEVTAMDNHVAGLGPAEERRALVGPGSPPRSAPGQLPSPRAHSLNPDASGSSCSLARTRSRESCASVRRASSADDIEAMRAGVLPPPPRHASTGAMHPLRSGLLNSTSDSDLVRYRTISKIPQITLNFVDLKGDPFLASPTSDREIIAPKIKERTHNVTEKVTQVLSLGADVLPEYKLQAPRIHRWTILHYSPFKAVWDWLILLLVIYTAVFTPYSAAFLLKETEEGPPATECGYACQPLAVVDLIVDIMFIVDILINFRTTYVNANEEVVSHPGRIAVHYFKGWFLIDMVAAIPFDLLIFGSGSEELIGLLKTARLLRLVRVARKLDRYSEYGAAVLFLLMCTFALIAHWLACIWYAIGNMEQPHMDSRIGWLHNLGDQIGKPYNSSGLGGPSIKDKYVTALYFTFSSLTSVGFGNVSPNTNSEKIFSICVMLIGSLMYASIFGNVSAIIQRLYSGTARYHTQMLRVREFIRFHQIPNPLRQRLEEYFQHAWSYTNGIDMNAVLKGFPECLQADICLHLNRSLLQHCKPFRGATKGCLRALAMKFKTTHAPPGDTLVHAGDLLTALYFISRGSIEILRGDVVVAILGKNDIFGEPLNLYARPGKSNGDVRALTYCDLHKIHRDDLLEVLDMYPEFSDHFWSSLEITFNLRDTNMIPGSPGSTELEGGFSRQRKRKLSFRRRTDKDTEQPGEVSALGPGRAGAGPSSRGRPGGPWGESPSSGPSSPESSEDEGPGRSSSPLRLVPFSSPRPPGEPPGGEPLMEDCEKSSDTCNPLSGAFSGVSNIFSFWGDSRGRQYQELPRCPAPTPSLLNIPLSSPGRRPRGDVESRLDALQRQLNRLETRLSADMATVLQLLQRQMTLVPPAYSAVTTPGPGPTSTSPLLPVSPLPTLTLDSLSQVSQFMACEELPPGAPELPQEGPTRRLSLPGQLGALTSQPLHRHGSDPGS

[19] = system: rabbit cardiac ventricular wedge; experiment: Rabbit cardiac ventricular wedge assay
[20] = Cardiac safety by telemetry in conscious dogs; assay type: in vivo
[21] = 10-day repeat dose toxicity study in dogs; assay type: in vivo; conditions: highest dose tested, Day 1
Summary of the method: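 Male beagle dogs were dosed orally every other day in the fed state over a 10-day repeat-dose exploratory (non-GLP) toxicology study. They were monitored daily for clinical signs, body weight and food consumption, with haematology, clinical chemistry and histopathology. Plasma toxicokinetics were taken on day 1 to give Cav, and full toxicokinetics were not collected after the final dose.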

P. berghei DHODH = conditions: cited from earlier work
[22] = determined 24 h after the last dose

In the case of `Cc1cc(Nc2ccc(S(F)(F)(F)(F)F)cc2)n2nc(C(C)(F)F)nc2n1` [DSM265, 2-(1,1-difluoroethyl)-5-methyl-[N-[4-(pentafluorosulfanyl)phenyl]1,2,4]triazolo[1,5-a]pyrimidin-7-amine], the IC50 (P. cynomolgi DHODH) is reported as 0.012 µM, the IC50 (rabbit DHODH) is reported as > 98.7 µM and the EC50 (P. falciparum 3D7 [1]) is reported as 1.8 ng/mL (≈ 0.00433 µM). The EC50 (P. falciparum 3D7 [2]; Plasmodium falciparum, 3D7, 48 h, read-out: P. falciparum 3D7 in vitro growth assay EC50) was 4.6 ng/mL (≈ 0.0111 µM), the “lag-phase prior to parasite killing” value (P. falciparum 3D7 [2]; at 1xEC50) was 96 h and the “lag-phase prior to parasite killing” value (P. falciparum 3D7 [2]; at 3xEC50 and above) was 24 to 48 h. The “Unbound in vitro MPC (kill assay)” value (P. falciparum 3D7 [2]; corrected with fraction unbound in 0.5% Albumax II in RPMI-1640) was 0.002 µg/mL and 0.0020 µg/mL, the “P. falciparum 3D7 in vitro MPC (kill assay)” value (P. falciparum 3D7 [2]; minimum parasiticidal concentration = 3xEC50) was 0.014 μg/mL and 0.014 ^a μg/mL and the EC50 [3] was 1 to 4 ng/mL (≈ 0.00241 to 0.00963 µM). For the same compound, the “activity against small forms (non-dividing hypnozoite)” value [4] was “poor activity”, the EC50 ([4]; Plasmodium cynomolgi, read-out: EC50, liver-stage large form (multinucleated schizont)) was 130 ng/mL (≈ 0.313 µM) and the EC50 ([5]; Plasmodium falciparum, NF54, read-out: EC50, early stage gametocytes stage III – IV) was > 420 ng/mL. The “EC50, early stage gametocytes stage III – IV” value ([5]; strain NF54) was “no activity”, the “EC50, gametocytes stages IV–V” value [6] was “no activity” and the EC50 ([6]; Plasmodium falciparum, read-out: EC50, gametocytes stages IV–V) was > 16000 ng/mL. For the same compound, the “EC50, dual gamete formation assay” value (P. falciparum gametes) was “inactive”, the inhibition at 1 µg/mL ([7]; Plasmodium falciparum, read-out: inhibition of oocyst formation) was 38% and the “inhibition of oocyst formation at unbound concentration” value ([7]; at 0.001 μg/mL unbound (human plasma fraction unbound)) was 38% at 0.001. The “blood concentration 23 h after the last dose, estimate of the MPC” value ([8]; 13 mg/kg/day (6.4 mg/kg b.i.d.), oral, 4 days) was 0.53 µg/mL, the “SCID mouse in vivo MPC (plasma)” value ([8]; blood converted to plasma with blood to plasma ratio 0.5) was 1.1 ^c μg/mL and the “Unbound SCID mouse in vivo MPC (plasma)” value ([8]; corrected with fraction unbound 0.001) was 0.0011 µg/mL. The ED90 [8, 22] was 1.5 mg/kg/12 h, the “dose at the MPC” value [8, 22] was 6.4 mg/kg/12 h and the “MIR, range over two independent studies” value (P. falciparum Dd2) was 2×10^5–2×10^7 parasites. For the same compound, the EC50 [9] was 2.2 ng/mL (≈ 0.0053 µM), the “interaction with other antimalarials” value (P. falciparum parasites) was “additive” and the Papp A→B (Caco-2 permeability) was > 30 ×10⁻⁶ cm/s. For the same compound, the BCS classification (Caco-2 cell monolayers; from high permeability and low aqueous solubility) was “BCS Class II”, the “substrate for Pgp and BCRP” value (Caco-2 cell monolayers; with verapamil and fumitremorgin C) was “not a substrate” and the fraction unbound [10] was 0.003. It also gave a fraction unbound [11] of 0.006, a fraction unbound [12] of 0.023 and an extent of metabolism (CYP2C8) of 0.032 μL/min/pmol CYP. The extent of metabolism (CYP2C19) was 0.039 μL/min/pmol CYP, the “degradation in hepatic microsomes and cryopreserved hepatocytes” value [13] was “minimal degradation” and the half-life [14] was 10 to 45 h. The half-life (Pharmacokinetics in mice) was 2 to 4 h, the “plasma MPC used for the human dose prediction” value [15] was 1 to 2 µg/mL and the “IC50 values for the full panel” value [16] was > 4200 ng/mL. For the same compound, the “activity against a panel of human kinases” value (panel of human kinases) was “minimal activity”, the CYP induction (CYP enzymes) was “did not induce CYP enzymes” and the micronucleated polychromatic erythrocytes [17] was “no increase”. The IC50 [18] was 1.59 to 6.98 µM, the “QT and Tp-e interval” value ([19]; at 1 or 0.5 Hz) was “did not cause any significant prolongation” and the “Torsade de Pointes (TdP)-type arrhythmias” value ([19]; tested up to 5 μg/mL) was “no Torsade de Pointes (TdP)-type arrhythmias were observed”. The concentration at 24 h ([20]; dog, plasma, oral, 300 mg/kg) was 1300 ng/mL, the ECGs ([20]; oral doses of 30 and 300 mg/kg) was “within normal limits” and the “average plasma concentration within a dosing interval (Cav)” value [21] was 16400 ng/mL. The “activity against P. berghei DHODH” value (P. berghei DHODH) was “poor activity”.

From publication PMC4539048 (Science translational medicine, 2015)
